The text below walks through data of ChEMBL document CHEMBL1136016, “Synthesis, biological activity, and molecular modeling investigation of new pyrazolo[4,3-e]-1,2,4-triazolo[1,5-c]pyrimidine derivatives as human A(3) adenosine receptor antagonists” (J Med Chem, 2002).

pIC50, pKi: −log10 of the molar value. A value given as a limit tells only on which side of the number the result lay.

Test [1] addresses T1, Adenosine receptor A2b (Homo sapiens, UniProt P29275).
T1 sequence (P29275 whole entry): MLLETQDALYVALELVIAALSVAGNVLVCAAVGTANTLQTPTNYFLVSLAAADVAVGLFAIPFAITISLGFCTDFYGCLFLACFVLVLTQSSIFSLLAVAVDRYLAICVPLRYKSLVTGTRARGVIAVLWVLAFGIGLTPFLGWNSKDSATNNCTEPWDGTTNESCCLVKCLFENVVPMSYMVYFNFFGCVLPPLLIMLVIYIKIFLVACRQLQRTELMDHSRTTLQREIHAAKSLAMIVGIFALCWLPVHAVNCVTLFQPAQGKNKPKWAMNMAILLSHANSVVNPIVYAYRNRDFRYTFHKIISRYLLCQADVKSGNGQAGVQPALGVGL
As to the kind of experiment: Displacement of [3H]-DPCPX from human Adenosine A2B receptor expressed in HEK293 cells; range 118-173. It is filed as cell-based. In short, it runs like this: (§1)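 HEK-293 membranes expressing the human receptor were incubated 60 min at 25 °C. Six to eight test concentrations were used. Nonspecific binding was set with NECA. n = 3-6.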

In test [2] the target is T2, Adenosine receptor A2a (Homo sapiens, UniProt P29274). As to the kind of experiment: Displacement of [3H]SCH-58261 from human Adenosine A2A receptor expressed in HEK293 cells; range 255-366. It is filed as cell-based.
T2 sequence (P29274 whole entry): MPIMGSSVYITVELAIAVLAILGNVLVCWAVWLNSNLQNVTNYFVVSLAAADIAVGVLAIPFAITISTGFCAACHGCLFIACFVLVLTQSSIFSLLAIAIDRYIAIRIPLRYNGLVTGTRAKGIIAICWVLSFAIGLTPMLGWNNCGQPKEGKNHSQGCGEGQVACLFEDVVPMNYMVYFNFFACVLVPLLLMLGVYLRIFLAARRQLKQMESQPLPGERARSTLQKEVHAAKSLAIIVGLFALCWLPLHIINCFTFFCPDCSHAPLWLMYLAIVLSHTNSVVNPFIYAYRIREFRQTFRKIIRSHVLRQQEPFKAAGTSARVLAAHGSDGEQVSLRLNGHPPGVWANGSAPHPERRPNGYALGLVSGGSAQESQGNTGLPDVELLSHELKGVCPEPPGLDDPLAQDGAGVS
Test [3] has as its target T3, Adenosine receptor A3 (Homo sapiens, UniProt P0DMS8).
T3 sequence (P0DMS8 whole entry): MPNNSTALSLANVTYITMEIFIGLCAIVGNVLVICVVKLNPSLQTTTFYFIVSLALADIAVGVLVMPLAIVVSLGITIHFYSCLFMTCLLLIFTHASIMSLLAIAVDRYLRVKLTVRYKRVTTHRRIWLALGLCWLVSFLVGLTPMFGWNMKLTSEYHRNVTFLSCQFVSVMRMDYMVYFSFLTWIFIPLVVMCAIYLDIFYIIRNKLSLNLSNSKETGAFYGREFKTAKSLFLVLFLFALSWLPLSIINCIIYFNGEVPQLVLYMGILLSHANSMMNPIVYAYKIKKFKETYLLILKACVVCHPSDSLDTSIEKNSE
As to the kind of experiment: Displacement of [3H]MRE3008-F20 from human Adenosine A3 receptor expressed in HEK cells; range 0.65-1.58. It is filed as cell-based, HEK293.

Test [4] has as its target Adenosine receptors; A2b & A3 (Homo sapiens) (UniProt P29275+P0DMS8). As to the kind of experiment: Selectivity ratio (h2B/hA3). Type of test: protein assay.
Test [5] addresses Adenosine receptors; A1 & A3 (Homo sapiens) (UniProt P30542+P0DMS8). As to the kind of experiment: Selectivity ratio (hA1/hA3). It is filed as protein assay.
Test [6] has as its target T1, Adenosine receptor A2b. As to the kind of experiment: Displacement of [3H]DPCPX from human Adenosine A2B receptor expressed in HEK293 cells; range 115-143. Type of test: cell-based. In short, it runs like this:
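Competition binding on membranes of HEK-293 cells carrying recombinant human A2B receptor. Incubation 60 min at 25 °C in 50 mM Tris HCl pH 7.4 with 10 mM MgCl2, 1 mM EDTA, 0.1 mM benzamidine and 2 IU/mL adenosine deaminase. Radioligand 40 nM [3H]DPCPX, at least six to eight test concentrations. NECA defined nonspecific binding. Bound ligand separated on glass-fibre filters and counted; n = 3-6.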

For test [7], the target named is T4, Adenosine receptor A1 (Homo sapiens, UniProt P30542).
T4 sequence (P30542 whole entry): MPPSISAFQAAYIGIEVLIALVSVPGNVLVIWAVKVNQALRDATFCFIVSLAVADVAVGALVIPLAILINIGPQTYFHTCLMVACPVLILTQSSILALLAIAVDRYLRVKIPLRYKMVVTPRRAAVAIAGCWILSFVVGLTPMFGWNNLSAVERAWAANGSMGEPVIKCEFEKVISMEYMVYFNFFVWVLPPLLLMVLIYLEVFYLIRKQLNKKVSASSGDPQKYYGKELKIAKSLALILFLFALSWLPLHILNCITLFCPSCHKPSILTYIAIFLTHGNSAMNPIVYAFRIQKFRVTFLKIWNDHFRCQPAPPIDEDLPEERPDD
As to the kind of experiment: Displacement of [3H]DPCPX from human Adenosine A1 receptor expressed in CHO cells; range 351-526. Type of test: cell-based. In short, it runs like this: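 Competition binding on membranes of CHO cells stably expressing human A1 receptor, resuspended in 50 mM Tris HCl pH 7.4. Incubation 120 min at 25 °C with 1 nM [3H]DPCPX, 50 µg protein per assay and at least six to eight test concentrations. CHA defined nonspecific binding. Bound ligand separated on glass-fibre filters and counted; n = 3-6.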

The target in test [8] is T3, Adenosine receptor A3. As to the kind of experiment: Displacement of [3H]MRE3008-F20 from human Adenosine A3 receptor expressed in HEK cells; range 0.23-0.36. It is filed as cell-based, HEK293.
Test [9] concerns the target T3, Adenosine receptor A3. As to the kind of experiment: Inhibition of IB-MECA agonist-mediated cAMP production in membranes of CHO cells expressing human Adenosine A3 receptor; range 1.2-4.9. It is filed as functional, cell-based. In short, it runs like this: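 Human A3-CHO membranes (in 50 mM Tris HCl, 10 mM MgCl2, 1 mM EDTA, pH 7.4) were preincubated for 10 min at 37 °C with 5 µM GTP, 0.5 mM Ro 20-1724 and 2.0 IU/mL adenosine deaminase. IB-MECA (100 nM) or antagonist was then added with 1 mM ATP and forskolin for 10 min. The reaction was stopped by 2 min boiling. cAMP was measured by [3H]cAMP competitive protein binding using beef adrenal binding protein, 150 min at 4 °C.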

The target of test [10] is T2, Adenosine receptor A2a. As to the kind of experiment: Displacement of [3H]SCH-58261 from human Adenosine A2A receptor expressed in HEK293 cells; range 162-200. Type of test: cell-based.
Test [11] concerns the target T4, Adenosine receptor A1. As to the kind of experiment: Displacement of [3H]DPCPX from human Adenosine A1 receptor expressed in CHO cells. It is filed as cell-based. In short, it runs like this:
(§2)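 Human recombinant A1 receptor in CHO cell membranes, resuspended in 50 mM Tris HCl pH 7.4. Displacement run 120 min at 25 °C with 1 nM [3H]DPCPX, 50 µg protein per assay, and at least six to eight test concentrations. Nonspecific binding defined with CHA. Bound and free separated on glass-fiber filters; filter radioactivity counted. n = 3-6.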

The target in test [12] is T1, Adenosine receptor A2b. As to the kind of experiment: Displacement of [3H]DPCPX binding at human Adenosine A2B receptor expressed in HEK293 cells. Type of test: cell-based. In short, it runs like this: (§3)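 Membranes from HEK-293 cells with human recombinant A2B receptor. Incubation 60 min at 25 °C in 50 mM Tris HCl, 10 mM MgCl2, 1 mM EDTA, 0.1 mM benzamidine, pH 7.4, with 2 IU/mL adenosine deaminase and 40 nM [3H]DPCPX. At least six to eight test concentrations. Nonspecific binding defined with NECA. n = 3-6.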

In test [13] the target is T3, Adenosine receptor A3. As to the kind of experiment: Displacement of specific [3H]MRE3008-F20 binding at human Adenosine A3 receptor expressed in HEK cells; value ranges from 39-55. It is filed as cell-based, HEK293.
Test [14] concerns the target T2, Adenosine receptor A2a. As to the kind of experiment: Displacement of [3H]SCH-58261 from human Adenosine A2A receptor expressed in HEK293 cells; range 300-414. It is filed as cell-based.
The target of test [15] is T4, Adenosine receptor A1. As to the kind of experiment: Displacement of [3H]DPCPX from human Adenosine A1 receptor expressed in CHO cells; range 330-486. It is filed as cell-based.
The target of test [16] is T1, Adenosine receptor A2b. As to the kind of experiment: Displacement of [3H]DPCPX from human Adenosine A2B receptor expressed in HEK293 cells; range 68-105. It is filed as cell-based. In short, it runs like this: as §3
For test [17], the target named is T2, Adenosine receptor A2a. As to the kind of experiment: Displacement of [3H]SCH-58261 from human Adenosine A2A receptor expressed in HEK293 cells; range 134-190. Type of test: cell-based.
The target in test [18] is T3, Adenosine receptor A3. As to the kind of experiment: biochemical.
The target of test [19] is T4, Adenosine receptor A1. As to the kind of experiment: Displacement of [3H]DPCPX from human Adenosine A1 receptor expressed in CHO cells; range 314-536. It is filed as cell-based.
For test [20], the target named is T1, Adenosine receptor A2b. As to the kind of experiment: Displacement of [3H]DPCPX from human Adenosine A2B receptor expressed in HEK293 cells; range 57-105. It is filed as cell-based. Summed up: as §3
Test [21] addresses T2, Adenosine receptor A2a. As to the kind of experiment: Displacement of [3H]SCH-58261 from human Adenosine A2A receptor expressed in HEK293 cells; range 332-426. Type of test: cell-based.
The target in test [22] is T3, Adenosine receptor A3. As to the kind of experiment: biochemical. This is another data set of the same source.
In test [23] the target is T4, Adenosine receptor A1. As to the kind of experiment: Displacement of [3H]DPCPX from human Adenosine A1 receptor expressed in CHO cells; range 601-888. It is filed as cell-based. In short, it runs like this:
as §2

Test [24] concerns the target T2, Adenosine receptor A2a. As to the kind of experiment: Displacement of [3H]SCH-58261 from human Adenosine A2A receptor expressed in HEK293 cells; range 93-130. Type of test: cell-based.
For test [25], the target named is T3, Adenosine receptor A3. As to the kind of experiment: Inhibition of IB-MECA agonist-mediated cAMP production in CHO cell membranes expressing human Adenosine A3 receptor; range 2.7-7.8. Type of test: functional, cell-based.
For test [26], the target named is T1, Adenosine receptor A2b. As to the kind of experiment: Displacement of [3H]DPCPX from human Adenosine A2B receptor expressed in HEK293 cells; range 244-373. It is filed as cell-based. Summed up: as §1
In test [27] the target is T3, Adenosine receptor A3. As to the kind of experiment: biochemical. The source holds these as a separate data set.

For `CCCn1cc2c(nc(NC(=O)Cc3ccccc3)n3nc(-c4ccco4)nc23)n1`, the negative logarithm of the Ki (pKi) on Adenosine receptor A2b [1] was 6.84; at Adenosine receptor A2a [2] it was 6.51; on Adenosine receptor A3 [3], 9.00. Besides, the Ratio in test [4] was 142; in test [5], 348.

For the compound `Cn1cc2c(nc(NC(=O)Nc3ccc(Cl)cc3)n3nc(-c4ccco4)nc23)n1`, the negative-log Ki (pKi) at Adenosine receptor A2b [6] was 6.89; on Adenosine receptor A1 [7], 6.37; at Adenosine receptor A3 [8] it was 9.54; at Adenosine receptor A2a [10], 6.74. For the same compound, the pIC50 at Adenosine receptor A3 [9] was 8.62. The figures for the Ratio in [4] and in [5] were 441 and 1480, respectively.

Consider `CCCCn1cc2c(nc(NC(=O)Nc3ccc(S(=O)(=O)O)cc3)n3nc(-c4ccco4)nc23)n1`, for which the pKi on Adenosine receptor A1 [11] was under 5.00; at Adenosine receptor A2b [12] it was under 5.00; on Adenosine receptor A3 [13], 7.33; on Adenosine receptor A2a [14], 6.45. Further, the Ratio in test [4] and in test [5] was over 213 throughout.

Consider `CCn1cc2c(nc(NC(=O)Nc3ccc(Cl)cc3)n3nc(-c4ccco4)nc23)n1`, for which the negative-log Ki (pKi) is 6.40 at Adenosine receptor A1 [15], 7.07 on Adenosine receptor A2b [16], 6.80 on Adenosine receptor A2a [17] and 9.70 on Adenosine receptor A3 [18]. Moreover, the Ratio in [4] is 425; in test [5], 2000.

For the compound `CCCCn1cc2c(nc(NC(=O)Nc3ccc4c(c3)OCO4)n3nc(-c4ccco4)nc23)n1`, the negative-log Ki (pKi) on Adenosine receptor A1 [19] is 6.39; on Adenosine receptor A2b [20], 7.11; on Adenosine receptor A2a [21], 6.42; at Adenosine receptor A3 [22] it was 9.30. In addition, the Ratio was found to be 156 in test [4] and 820 in test [5].

With `Cc1ccc(NC(=O)Nc2nc3nn(C)cc3c3nc(-c4ccco4)nn23)cc1`, the negative logarithm of the Ki (pKi) is 6.14 on Adenosine receptor A1 [23], 6.96 on Adenosine receptor A2a [24], 6.52 on Adenosine receptor A2b [26] and 9.51 on Adenosine receptor A3 [27]. This compound gave a negative-log IC50 (pIC50) on Adenosine receptor A3 [25] of 8.34. For the same compound, the Ratio worked out at 974 in test [4] and 2360 in test [5].
